For orientation: Ki means the equilibrium dissociation constant of an inhibitor or competing ligand from its target. The low end stands for higher affinity, the high end for lower affinity.

Square brackets hold non-standard residues; d marks the D form. Peptide text beside a SMILES is read from it. * marks the point of attachment. sY = N[C@@H](Cc1ccc(OS(=O)(=O)O)cc1)C(=O)O; Boc = CC(C)(C)OC(=O)*

Eleven molecules from ChEMBL document CHEMBL1123849, “Synthesis and binding affinities of analogues of cholecystokinin-(30-33) as probes for central nervous system cholecystokinin receptors” (J Med Chem, 1987) can be followed below.

This assay has as its target T1, Cholecystokinin receptor (Mus musculus, UniProt O08786+P56481).
T1 sequence (O08786 whole entry): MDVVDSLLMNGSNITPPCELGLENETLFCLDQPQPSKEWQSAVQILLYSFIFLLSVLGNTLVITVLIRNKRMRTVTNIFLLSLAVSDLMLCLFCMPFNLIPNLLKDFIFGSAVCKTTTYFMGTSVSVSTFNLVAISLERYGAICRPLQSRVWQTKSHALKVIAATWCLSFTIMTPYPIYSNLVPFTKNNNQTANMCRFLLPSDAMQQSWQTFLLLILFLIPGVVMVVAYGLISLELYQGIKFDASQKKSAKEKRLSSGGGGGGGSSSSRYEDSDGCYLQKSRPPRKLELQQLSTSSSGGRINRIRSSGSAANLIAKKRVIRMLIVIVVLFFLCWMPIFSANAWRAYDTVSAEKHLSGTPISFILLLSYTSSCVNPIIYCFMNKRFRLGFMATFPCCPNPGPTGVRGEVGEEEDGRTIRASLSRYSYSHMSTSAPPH
T1 sequence (P56481 whole entry): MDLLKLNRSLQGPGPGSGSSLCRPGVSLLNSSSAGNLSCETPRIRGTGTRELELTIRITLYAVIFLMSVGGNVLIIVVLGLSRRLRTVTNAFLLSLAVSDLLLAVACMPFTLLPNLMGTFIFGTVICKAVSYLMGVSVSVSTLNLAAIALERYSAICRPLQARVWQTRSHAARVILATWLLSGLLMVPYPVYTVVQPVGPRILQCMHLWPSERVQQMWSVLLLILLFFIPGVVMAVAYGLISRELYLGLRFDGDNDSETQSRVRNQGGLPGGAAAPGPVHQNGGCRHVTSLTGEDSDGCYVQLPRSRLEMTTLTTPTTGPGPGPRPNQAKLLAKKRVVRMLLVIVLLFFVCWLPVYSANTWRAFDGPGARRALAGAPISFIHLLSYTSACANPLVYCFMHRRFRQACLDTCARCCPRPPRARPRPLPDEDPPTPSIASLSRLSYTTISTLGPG
Description: Displacement of [3H]pentagastrin from Cholecystokinin receptor of mouse cerebral cortex. It is filed as tissue-based. Summed up:
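Radioligand was [3H]-Boc-β-alanyl-CCK-30-33 (pentagastrin), displaced from central CCK receptors in homogenized mouse cerebral cortex.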
`CC(C)(C)OC(=O)N[C@@H](Cc1c[nH]c2ccccc12)C(=O)NCCC(=O)NC(Cc1ccccc1)C(N)=O` (stereo partly specified) registered a Ki of 45000 nM. `CSCC[C@H](NC(=O)[C@H](Cc1c[nH]c2ccccc12)NC(=O)OC(C)(C)C)C(=O)N[C@@H](CC(=O)O)C(=O)N[C@@H](Cc1ccccc1)C(N)=O` came in with an inhibition constant (Ki) of 1.8 nM.

On to `CC(C)(C)OC(=O)N[C@@H](Cc1c[nH]c2ccccc12)C(=O)NCC(=O)N[C@@H](Cc1ccccc1)C(N)=O` (Boc-Trp-Gly-Phe-NH2), for which the Ki was 11000 nM. In the case of `CC(C)(C)OC(=O)N[C@@H](Cc1c[nH]c2ccccc12)C(=O)NCC(=O)N[C@@H](CC(=O)O)C(=O)N[C@@H](Cc1ccccc1)C(N)=O` (Boc-WGDF-NH2) it was 1600 nM; in that of `CSCC[C@H](NC(=O)[C@H](Cc1c[nH]c2ccccc12)NC(=O)OC(C)(C)C)C(=O)NCC(=O)N[C@@H](Cc1ccccc1)C(N)=O` (Boc-WMGF-NH2), 24000 nM. In the case of `CSCC[C@H](N)C(=O)N[C@@H](CC(=O)O)C(=O)N[C@@H](Cc1ccccc1)C(N)=O` (H-Met-Asp-Phe-NH2), the affinity corresponds to a Ki of 100000 nM. The figure for `CSCC[C@H](NC(=O)[C@H](Cc1c[nH]c2ccccc12)NC(=O)CNC(=O)[C@H](CCSC)NC(=O)[C@@H](N)Cc1ccc(OS(=O)(=O)O)cc1)C(=O)N[C@@H](CC(=O)O)C(=O)N[C@@H](Cc1ccccc1)C(N)=O` (H-[sY]MGWMDF-NH2) is 2 nM; for `CSCC[C@H](NC(=O)[C@H](Cc1ccc(OS(=O)(=O)O)cc1)NC(=O)[C@@H](N)CC(=O)O)C(=O)NCC(=O)N[C@@H](Cc1c[nH]c2ccccc12)C(=O)N[C@@H](CCSC)C(=O)N[C@@H](CC(=O)O)C(=O)N[C@@H](Cc1ccccc1)C(N)=O` (stereo in doubt; 1) [SINCALIDE] it is 3 nM. Regarding `CSCC[C@H](NC(=O)[C@H](Cc1ccc(OS(=O)(=O)O)cc1)NC(=O)[C@@H](N)CC(=O)O)C(=O)NCC(=O)N[C@@H](Cc1c[nH]c2ccccc12)C(=O)N[C@@H](CCSC)C(=O)N[C@@H](CC(=O)O)C(=O)N[C@@H](Cc1ccccc1)C(N)=O` (stereo in doubt; 2) [SINCALIDE], the Ki is 180 nM. The figure for `CSCC[C@H](NC(=O)[C@H](Cc1c[nH]c2ccccc12)NC(=O)CCNC(=O)OC(C)(C)C)C(=O)N[C@@H](CC(=O)O)C(=O)N[C@@H](Cc1ccccc1)C(N)=O` [PENTAGASTRIN] is 0.6 nM.

In the case of `CSCC[C@H](NC(=O)[C@@H](N)Cc1c[nH]c2ccccc12)C(=O)N[C@@H](CC(=O)O)C(=O)N[C@@H](Cc1ccccc1)C(N)=O` [TETRAGASTRIN], the Ki is 3 nM.
